Results on one compound are retold here after ChEMBL document CHEMBL1137675, “Convenient one-pot synthesis of novel 2-substituted benzimidazoles, tetrahydrobenzimidazoles and imidazoles and evaluation of their in vitro antibacterial and antifungal activities” (2009).

Assay [1] has as its system Salmonella typhimurium. Nature of the assay: Antibacterial activity against Salmonella Typhimurium MTCC 98 at 37 degC after 24 hrs by filter paper disk method. The assay is classed as functional, Salmonella enterica subsp. enterica serovar Typhimurium. Conditions: Salmonella enterica, MTCC 98, 24 h. Summed up: (§1)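 Compounds were taken from a 1 mg/ml DMSO stock and serially diluted two-fold over a 300 to 18.75 range, then loaded onto sterile 8 mm paper discs. Bacteria were grown overnight in nutrient broth at 37 °C, pelleted, and resuspended in sterile NSS to 10⁵ cfu/ml. About 0.1 ml was spread on NA plates. Plates were incubated 24 h at 37 °C with a solvent control disc, and inhibition zone diameter was read in mm.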

Assay [2] has as its system Bacillus subtilis. Description: Antibacterial activity against Bacillus subtilis ATCC 6051 at 37 degC after 24 hrs by filter paper disk method. The assay is classed as functional. To be noted: Bacillus subtilis, ATCC 6051, 24 h. The procedure, abridged: as §1
The test system of assay [3] is Staphylococcus aureus. Nature of the assay: Antibacterial activity against Staphylococcus aureus MSSA 22 at 37 degC after 24 hrs by filter paper disk method. The assay is classed as functional. Conditions: Staphylococcus aureus, MSSA 22, 24 h. The procedure, abridged: as §1
Assay [4] has as its system Escherichia coli. Description: Antibacterial activity against Escherichia coli K-12 at 37 degC after 24 hrs by filter paper disk method. The assay is classed as functional. To be noted: Escherichia coli, K-12, 24 h. The procedure, abridged:
as §1

The subject of assay [5] is Bacillus subtilis. Description: Antibacterial activity against Bacillus subtilis ATCC 6051 at 30 ug/disk at 37 degC after 24 hrs by filter paper disk method. To be noted: ATCC 6051, 24 h, read-out: DIZ. The assay is classed as functional. The procedure, abridged:
(§2)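 Chloramphenicol was given as a reference antibiotic disc. Bacteria were grown overnight in nutrient broth at 37 °C and adjusted to 10⁵ cfu/ml in sterile NSS. About 0.1 ml was spread on NA plates next to 8 mm discs, including a solvent disc. Plates were incubated 24 h at 37 °C, and zones of inhibition were measured in mm.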

The subject of assay [6] is Staphylococcus aureus. Nature of the assay: Antibacterial activity against Staphylococcus aureus MSSA 22 at 30 ug/disk at 37 degC after 24 hrs by filter paper disk method. The assay is classed as functional. Conditions: MSSA 22, 24 h, read-out: DIZ. Summed up:
(§3)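 Disc diffusion on nutrient agar. Inoculum was grown overnight in NA broth at 37 °C, centrifuged, and resuspended in sterile NSS to 10⁵ cfu/ml; about 0.1 ml was spread per plate. Sterile 8 mm discs carried compound, with a 1 mg/ml DMSO stock diluted two-fold from 300 to 18.75. Controls were a solvent disc and a chloramphenicol disc. After 24 h at 37 °C, inhibition-zone diameter was read in mm.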

Assay [7] relates to Escherichia coli. Description: Antibacterial activity against Escherichia coli K-12 at 30 ug/disk at 37 degC after 24 hrs by filter paper disk method. Conditions: K-12, 24 h, read-out: DIZ. The assay is classed as functional. Summed up:
as §3

Assay [8] relates to Salmonella typhimurium. Nature of the assay: Antibacterial activity against Salmonella Typhimurium MTCC 98 at 30 ug/disk at 37 degC after 24 hrs by filter paper disk method. The assay is classed as functional, Salmonella enterica subsp. enterica serovar Typhimurium. To be noted: Salmonella enterica, MTCC 98, 24 h; read-out: DIZ. The procedure, abridged: as §2

≈ marks a conversion by molar mass, not a printed value.

Broadly, the MIC is the lowest concentration that inhibits growth of the organism. A higher MIC goes with weaker potency. `O=C(N[C@H](CO)[C@H](O)c1ccc([N+](=O)[O-])cc1)C(Cl)Cl` [CHLORAMPHENICOL]: the minimal inhibitory concentration (MIC) is 6 µg/mL (≈ 18.6 µM) in the assay on Salmonella typhimurium [1], 6 µg/mL (≈ 18.6 µM) in the assay on Bacillus subtilis [2], 12.5 µg/mL (≈ 38.7 µM) against Staphylococcus aureus [3] and 12.5 µg/mL (≈ 38.7 µM) with Escherichia coli [4]. Further, the zone of inhibition at 30 µg/disc in the assay on Bacillus subtilis [5] stood at 24 mm; in the assay with Staphylococcus aureus [6], 26 mm; in the assay on Escherichia coli [7], 25 mm; in the assay on Salmonella typhimurium [8], 20 mm.
